An excerpt weighted towards active compounds, which were near 1.9% of everything screened.
NPY-Y2 antag: antagonists of human neuropeptide Y receptor Y2 | P49146 | NPY-Y2 expressing cells, antagonist mode | inhibition, % at 2.7 µM | actives 0.99% (n = 140,000) | AID 793; in the data active = inhibition above about 17%;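 also: 0% = vehicle with agonist challenge and 100% = reference antagonist with challenge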
NPY Y1 blocker: blocks the human neuropeptide Y Y1 receptor; P25929; HEK293-CNG Y1 cells, membrane potential fluorescence; NPY at EC95, then isoproterenol; inhibition, % at 3.6 µM; actives 1% (n = 200,000);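 active = inhibition above the campaign mean inhibition of all tested compounds plus 3 SD, cut at about 20% in these data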;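 also: 0% = DMSO wells given NPY plus isoproterenol and 100% = isoproterenol alone without NPY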
Target sequence (P25929 whole entry, looked up): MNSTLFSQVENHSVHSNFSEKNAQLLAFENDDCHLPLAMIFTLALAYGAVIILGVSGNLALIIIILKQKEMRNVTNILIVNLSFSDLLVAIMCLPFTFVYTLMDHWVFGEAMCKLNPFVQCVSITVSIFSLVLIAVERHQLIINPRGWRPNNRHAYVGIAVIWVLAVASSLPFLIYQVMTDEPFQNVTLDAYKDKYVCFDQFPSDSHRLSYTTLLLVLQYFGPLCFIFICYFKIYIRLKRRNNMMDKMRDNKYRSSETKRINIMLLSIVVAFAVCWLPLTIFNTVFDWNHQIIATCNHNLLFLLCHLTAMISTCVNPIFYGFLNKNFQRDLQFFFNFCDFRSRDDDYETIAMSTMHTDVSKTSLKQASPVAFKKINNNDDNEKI
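Assay system: HEK293 cells with Y1 receptor plus CNG channel | Probe or stimulus: NPY (25 nM), isoproterenol (1 µM), Ro 20-1724 (25 µM) | Timing: Compound incubation 1 h at room temperature, readout 45 min post-stimulation | Measured by: Membrane-potential fluorescent dye readout | Benchmarks: High control isoproterenol alone, low control NPY with isoproterenol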
NPY2 pot ag: human NPY-Y2 potentiation or agonism, primary screen; P49146; cells expressing NPY-Y2, potentiator/agonist read-out; activation, % at 3.6 µM; actives 0.45% (n = 220,000); in the data active = activation above about 27%;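 also: cells stimulated with NPY near EC25 plus isoproterenol at EC100; 0% = vehicle plus submaximal agonist and 100% = vehicle plus saturating agonist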
NPY1 pot ag: potentiates or activates human NPY-Y1 receptor. actives 0.37% (n = 220,000). P25929. activation, % at 3.6 µM. NPY-Y1 expressing cells, potentiator/agonist activation. AID 1304; in the data active = activation above about 33%, passing the limit was not always enough;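 also: cells stimulated with NPY at EC10 then isoproterenol at EC100; 0% = low agonist plus stimulus and 100% = saturating agonist plus stimulus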
* marks the source's active call; other numbers are inactive results; . = not tested or not shown.

SMILES	NPY-Y2 antag	NPY Y1 blocker	NPY2 pot ag	NPY1 pot ag
Cc1nc(N2CCOCC2)c2c(C)c(C(=O)Nc3ccccc3C(F)(F)F)sc2n1	.	20*	-13	-14
CCC(C)(C)NC(=O)C(c1ccccc1F)N(Cc1ccco1)C(=O)Cn1nnc2ccccc21 (stereo not given)	73*	96*	-121	-135
NC1CCN(c2c(F)cc3c(=O)c(C(=O)O)cn(C4CC4)c3c2Cl)C1 (stereo not given)	.	.	-3	2
Cc1cc(C)c(S(C)(=O)=O)c(Oc2ccc(C(C)(C)C)cc2)n1	5	11	-11	-19
c1ccc(CCN(Cc2ccccc2)C2CCN(C3CCCC3)CC2)cc1	.	21*	-48	-14
COC(=O)c1ccc(NC(=S)NC(=O)c2cc(-c3ccccc3)nc3ccccc23)cc1	23*	41*	4	-120
CCn1c(SCC(=O)N/N=C/c2c[nH]c3ccccc23)nnc1-c1ccc(C(C)(C)C)cc1	6	-9	44*	49*
Cc1cc2c(OCC(O)CN3CCCC3)cccc2[nH]1 (stereo not given)	.	-18	100*	110*
Cc1ccc(/C(=N/Nc2nc3ccccc3s2)C2=C(O)c3ccccc3C2=O)cc1	.	20*	-9	-3
Cc1c(N=C(N)/N=C(\N)Nc2ccc(Br)cc2)c(=O)n(-c2ccccc2)n1C	2	-3	-11	-15
c1ccc(CN2CCC(Nc3nc(-c4cccs4)nc4ccccc34)CC2)cc1	.	21*	29	4
C[C@]12CCC(=O)C=C1[C@H](O)C[C@@H]1[C@@H]2[C@@H](O)C[C@@]2(C)[C@H]1CC[C@]2(O)C(=O)CO	0	-13	101*	117*
COc1cccc(S(=O)(=O)NCc2ccc(C(=O)Nc3ccc(Cl)c(Cl)c3)cc2)c1	1	-12	23	44*
CCOC(=O)CSc1nc2c(sc(=S)n2-c2ccccc2OC)c(=O)n1Cc1ccco1	27*	34*	-33	8
CCOCCCNC(=O)c1c[nH]c2ccc(OCC)cc2c1=O	.	.	-15	-4
COc1ccc(Nc2c([N+](=O)[O-])ccc3c2=NC2(CCCCC2)N=3)cc1	.	-15	38*	44*
O=C(NC1CC1)C1CCN(C2CCN(C(=O)CC3=CCCCC3)CC2)CC1	.	2	-13	6
O=C(CCCOc1ccccc1)Nc1ccc(Br)cc1	5	22*	-33	-21
COc1ccc(N2CCc3c(C)nc4c(OC)cc(OC)cc4c32)c(OC)c1	25*	44*	-10	-15
COc1cc(NC(=O)CN2C(=O)c3ccccc3S2(=O)=O)c(OC)cc1Cl	0	-3	-2	-2
COc1ccc(C(=O)NCC(=O)OCC(=O)N2N=C(c3ccc(Cl)cc3)CC2c2ccco2)cc1OC (stereo not given)	.	1	1	14
CC(C)(C)c1ccc2c(c1)OC(C(=O)N/N=C/c1ccc([N+](=O)[O-])o1)CO2 (stereo not given)	.	.	8	15
O=[N+]([O-])c1ccc(-c2nc(-c3cccs3)c(-c3cccs3)[nH]2)cc1	-6	-17	45*	44*
COC(=O)CN1C(c2ccc(Cl)cc2)=Nc2ccc(Cl)cc2C1c1ccccc1 (stereo not given)	19*	27*	-5	-24
CC(=O)Nc1nc2ccc(-c3nc4ccccc4o3)cc2s1	-6	-15	37*	46*
SMILES	NPY-Y2 antag	NPY Y1 blocker	NPY2 pot ag	NPY1 pot ag
O=C1CCC(c2ccccc2)=NN1	.	-3	-16	6
CCC(C)NC(=O)CCC(=O)Nc1ccc2nc(N3CCOCC3)cc(C)c2c1 (stereo not given)	5	-19	93*	84*
COC(=O)c1ccc(N2Cc3ccccc3/C2=N\C(=O)Nc2ccccc2)cc1	17	-1	7	-13
CCN1/C(=C/C=C/c2oc3ccc(-c4ccccc4)cc3[n+]2CC)Oc2ccc(-c3ccccc3)cc21	.	22*	3	-31
COc1cccc(C(=O)Nc2ccc(C)cc2)c1	4	-9	8	-14
CC(=O)NNC(=O)CCC(=O)Nc1ccccc1	3	-1	0	-1
CCC1(C)OC(=O)NN(c2ccc(C)cc2)C1(C)O (stereo not given)	-3	0	3	-4
CC(C)(C)n1nnnc1C(c1cccs1)N(Cc1ccccc1)Cc1ccco1 (stereo not given)	20*	27*	-10	-10
O=C(NNc1c(Cl)cc(Cl)cc1Cl)C1CCC1	0	-3	-2	8

Screening results deposited in PubChem by The Scripps Research Institute Molecular Screening Center.
